# CHOP inhibitor: inhibitors of CHOP promoter induction, primary screen, cell-based, unfolded protein response, luciferase reporter | CHO-K1 CHOP-promoter luciferase, tunicamycin-induced, 15-18 h | inhibition, % at 10 µM | 220,000 tested, 3.8% active;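 active = compounds that reduced the stress-induced luciferase reporter signal by more than about 70% of percent inhibition, limit read from the data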;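 note: 0% = tunicamycin plus vehicle and 100% = wells without tunicamycin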
# UPR CHOP act: activators of apoptotic CHOP UPR arm, primary screen, cell-based, CHO-CHOP luciferase reporter, luminescence, uHTS | UPR activation; percent of tunicamycin response over DMSO baseline | activation, % at 10 µM | 330,000 tested, 0.34% active | AID 449763, 2010;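 active = at 10 µM dose, activation of 40% or more, normalized to positive control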;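 note: 100% = tunicamycin at 10 µg/mL and 0% = DMSO alone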
#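 Material: CHO-CHOP cells, stable luciferase reporter of PERK-eIF2a-CHOP signalling; quantity: 500 reporter cells seeded per well; buffer or medium: F12 medium containing 10% fetal bovine serum; compound: one dose, 10 µM in 0.5% DMSO; incubation: 6 h compound treatment, 37 °C; measured by: Steady-Glo luciferase luminescence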
# UPR XBP1 act: activators of adaptive XBP1 UPR arm, primary screen, cell-based, CHO-XBP1 luciferase reporter, luminescence, uHTS; IRE1-XBP1 UPR activation; percent of tunicamycin response, DMSO as zero; 330,000 tested, 0.33% active; AID 463104, 2010; activation, % at 20 µM;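 active = versus positive control, 20 µM dose yields 30% or more activation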;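 note: 100% = tunicamycin at 10 µg/mL and 0% = DMSO only wells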
#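 Signal: luciferase luminescence; Assay system: CHO-XBP1 luciferase reporter cells; Amount: one thousand reporter cells per well; Dosing: 20 µM single concentration, DMSO 1%; Benchmarks: high control tunicamycin 10 µg/mL final, low control DMSO vehicle only; Schedule: 6 h compound exposure at 37 °C, 5% CO2; Evaluation: percent activation relative to tunicamycin reference.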
# MPTP block: mitochondrial permeability transition pore inhibitors, primary screen, biochemical, isolated mouse mitochondria, absorbance; 360,000 tested, 1.4% active; Ca2+ swelling absorbance, 30 min; inhibition, % at 10 µM;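 active = inhibition of 50% or more, scaled per plate between neutral and stimulator controls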;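 note: 0% = DMSO wells given calcium and 100% = 1 mM EGTA wells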
# aDG glyco act: activators of alpha-DG glycosylation, primary screen, uHTS, Pro5-aDG cells, AlphaScreen; alpha-DG glycosylation AlphaScreen (IIH6); 0% Pro5, 100% B10-LARGE cell signal; activation, % at 10 µM; 360,000 tested, 0.22% active; AID 624168, 2012;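 active = activation of at least 8% versus controls, or a plate z-score of at least 8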;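 note: Pro5 are CHO cells carrying HIG-tagged alpha-DG that lacks glycosylation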
# GRIN3A LBD mod: binders of NR3A ligand-binding domain, primary screen, biophysical, differential scanning fluorimetry, uHTS; NR3A LBD differential scanning fluorimetry, Tm shift; 0% = protein alone, 100% = glycine-bound protein; Tm shift relative to glycine control, % at 25 µM; 340,000 tested, 2.5% active;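 active = melting temperature shift of at least 10% of the positive control shift, at one fixed dose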
# The depositor's hits bear a star; / = not tested or not shown. Shown are actives, neighbours in structure and some others; about 5.6% of the full set was active somewhere.
SMILES,CHOP inhibitor,UPR CHOP act,UPR XBP1 act,MPTP block,aDG glyco act,GRIN3A LBD mod
CC(=O)N(C(C)=O)n1c(/C=C/c2cccc([N+](=O)[O-])c2)nc2ccccc2c1=O,92.8*,-1.7,-0.2,-2.2,-0.2,-0.3
COCCOc1ccc(C(F)(F)F)cc1Nc1nc2ccccc2o1,87.5*,4.8,1.2,2.2,0.0,-0.9
CC1=C(C(=O)OCc2ccccc2)C(c2ccc3c(c2)OCO3)NC(=O)N1CCCC(=O)O (centres undefined),/,-1.5,-0.4,-0.2,-0.4,0.3
Cc1c(-c2cccc(Cl)c2)nc2ccccc2c1C(=O)OCC(=O)Nc1ccc2c(c1)OCO2,78.5*,0.2,-1.4,8.6,0.0,21.3*
C=CCSC1=N/C(=C\c2ccc(C(=O)O)cc2)C(=O)S1,49.9,-1.3,0.2,-1.8,0.3,-0.8
COc1ccc(/C=C/c2nc3ccccc3n2C)cc1,81.1*,-9.6,-6.2,0.6,0.3,-4.5
Cc1cc(C(=O)N/N=C/c2c(C)[nH]n(-c3ccccc3)c2=O)n[nH]1,/,1.0,-5.0,0.0,0.0,-1.6
CCC(C)[C@H](NC(=O)N1CCN(c2cccc(C(F)(F)F)c2)CC1)C(=O)OC (some centres undefined),80.7*,-2.3,-4.3,-1.1,1.4,4.5
O=C1c2cccc3cccc(c23)C(=O)N1Cc1ccccn1,/,/,/,0.8,0.0,/
Cc1cc(NC(=O)c2cccnc2)ccc1NC(=O)c1cc2ccccc2o1,/,-1.4,-3.5,0.2,-0.1,4.5
CCc1cc2cc(C)cc(C)c2nc1SCC(=O)N1CCCC1,87.2*,-0.6,-0.1,0.0,0.5,-2.3
CC(C)c1cc(C(=O)OCC(=O)NC(=O)NCc2ccco2)c(O)c(C(C)C)c1,102.1*,-0.7,4.8,3.2,0.2,-4.0
Cc1cccc(Nc2nc(N)c([N+](=O)[O-])c(N3CCN(C)CC3)n2)c1,4.2,3.2,0.2,0.6,-0.5,2.7
O=[N+]([O-])c1ccc(/C=C/C2=NN(c3ccccc3)C(c3ccco3)C2)cc1 (centres undefined),26.4,/,/,8.4,0.0,263.1*
CCC1(CC)N=C(c2ccccc2)C(=S)N1,11.8,0.4,-0.7,0.8,-0.1,0.4
COc1ccc(/C=N/NC(=O)c2nnn(-c3nonc3N)c2CN(C)c2ccccc2)cc1,/,2.6,-2.9,0.2,-0.4,24.1*
O=C(NC(=S)Nc1ccc(Br)cn1)c1cncc(Br)c1,80.6*,2.3,6.8,1.7,0.0,2.1
O=C(NCC(c1ccco1)N1CCCCC1)c1ccc2c(c1)S(=O)(=O)c1ccccc1C2=O (centres undefined),10.4,0.2,2.1,0.9,0.1,2.5
Cc1cccc(C)c1NC(=O)CN1CCNCC1,87.0*,-2.1,0.3,-3.0,-0.1,0.5
O=C(CN1CCN(c2ccccc2O)CC1)Nc1cc([N+](=O)[O-])ccc1Cl,83.1*,-2.1,-2.9,1.6,-0.1,1.5
CN(Cc1c(C(=O)N/N=C/c2ccccc2)nnn1-c1nonc1N)c1ccccc1,/,-0.3,-5.0,0.1,0.3,19.5*
Cc1cccc(-c2nnc3sc(-c4ccccc4)nn23)c1,77.0*,4.9,4.2,-0.5,0.4,-0.3
Cc1cc(C(=O)Nc2cccc(C(=O)O)c2)c(C)o1,15.1,-0.1,-1.7,-0.4,-0.1,-1.3
O=C(NC1CCCCC1)C(c1ccco1)N(CCc1ccccc1)C(=O)C(F)(F)F (centres undefined),5.4,-0.9,-2.3,1.3,0.0,1.1
OCC(O)/C=N/Nc1nc(N2CCCCC2)nc(N2CCCCC2)n1 (centres undefined),-0.1,-1.2,-6.7,0.3,0.0,1.6
SMILES,CHOP inhibitor,UPR CHOP act,UPR XBP1 act,MPTP block,aDG glyco act,GRIN3A LBD mod
Fc1ccc(-c2nc3c4ccccc4ccn3c2CC2CCCCC2)cc1,/,/,/,2.7,4.4,/
N=c1n(CC(=O)c2ccc(Br)cc2)c2ccccc2n1Cc1ccccc1,/,7.4,20.1,0.3,9.1*,-7.5
CCOC(=O)c1cc(C)sc1/N=C/C1C(=O)CC(C)(C)CC1=O,28.0,6.7,0.8,1.7,0.0,-6.6
CSc1cc(C)n(-c2ccccc2)c(=S)c1C(C)=O,-8.9,1.1,0.5,-0.1,-0.2,12.2*
Cc1ccc(S(=O)(=O)N[C@H](C(=O)OCC(=O)NC(=O)Nc2ccc3c(c2)OCCO3)C(C)C)cc1,56.9,0.2,-1.8,3.3,0.0,-4.7
CC(C)C(NS(=O)(=O)c1ccccc1)C(=O)OCc1cc([N+](=O)[O-])cc2c1OCOC2 (centres undefined),4.8,/,/,1.9,0.3,1.4
CCCC[C@@H]1CNC(=S)N1CCCC,22.9,-1.7,-0.8,0.3,-0.1,-0.8
CCOc1cc(/C=N/NC(=O)c2ccncc2)ccc1OC(=O)c1ccc([N+](=O)[O-])cc1,81.3*,0.3,-1.4,0.4,0.0,-0.7
CS(=O)(=O)Nc1cccc2cccnc12,-44.2,-1.2,-0.3,0.7,-0.3,9.6
O=C(CCN1C(=O)C2CC=CCC2C1=O)Nc1ccccc1Cl (centres undefined),/,2.0,-0.5,-0.1,-0.3,-0.7
O=C(NCC1CCCO1)c1sc2ccccc2c1Cl (centres undefined),-18.6,6.1,-2.6,-0.9,0.1,11.0*
Nc1nc(O)c(Sc2ccccc2[N+](=O)[O-])c(=O)[nH]1,/,0.5,-0.8,-1.5,-0.2,16.6*
CC(=O)N(C)/C=C1\Sc2ccccc2C1=O,7.1,0.3,1.1,0.7,-0.2,13.6*
O=C(Nc1ccc(N2CCN(C(=O)c3ccccc3)CC2)cc1)c1ccc2c(c1)OCCO2,/,1.6,0.6,-0.8,0.2,1.9
COc1cccc(CNS(=O)(=O)c2cc(Br)cc3c2N(C(C)=O)C(C)C3)c1 (centres undefined),0.6,-0.9,-4.1,-0.7,0.0,12.1*
Cc1cccc(NC(=O)C2CCN(C(=O)N3CCOc4ccccc43)CC2)c1C,/,1.5,-3.1,-2.0,0.1,-1.2
Cn1cccc1-c1cc(C(=O)N/N=C/c2ccc(Cl)cc2)[nH]n1,/,3.6,2.0,0.8,-0.1,19.0*
O=C(c1ccccc1Cl)c1c(O)c2ccccc2oc1=O,/,-1.8,1.6,1.4,-0.1,0.3
CCOC(=O)c1cnc2c(-c3ccccc3)c(C)nn2c1N,32.1,2.5,2.4,1.4,-0.2,-1.3

# Assay outcomes from PubChem.
